Experimental data: PubChem BioAssay AID624466 (The Scripps Research Institute Molecular Screening Center, 2012)
Hit rate of the full screen: of about 360,000 compounds, about 5,400 (1.5%) were called active. What follows is part of a selection rich in actives, with near analogues and random picks from the rest. A number with no mark means an inactive call.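 How the source made its calls: active means inhibition above a per-plate cutoff, the mean inhibition of test compounds on that plate plus 3 SD (cut at about 49% in these data); inactive means the rest.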

Molecular target: Trace amine-associated receptor 1 (Homo sapiens) (UniProt Q96RJ0)
Sequence (Q96RJ0 whole entry, looked up): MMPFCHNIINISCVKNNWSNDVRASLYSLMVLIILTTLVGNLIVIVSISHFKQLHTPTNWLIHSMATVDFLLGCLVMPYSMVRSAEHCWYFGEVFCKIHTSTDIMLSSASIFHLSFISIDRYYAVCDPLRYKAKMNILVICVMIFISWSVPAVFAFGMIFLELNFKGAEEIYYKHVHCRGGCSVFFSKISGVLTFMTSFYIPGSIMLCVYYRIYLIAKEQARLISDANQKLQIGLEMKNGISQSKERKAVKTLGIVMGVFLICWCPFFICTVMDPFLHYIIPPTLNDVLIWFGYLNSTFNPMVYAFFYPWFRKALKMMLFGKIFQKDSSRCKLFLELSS
Experiment: human TAAR1 antagonists, primary screen, Fluo-8 calcium fluorescence, CHO RD-HGA16 cells (AID 624466);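 further: 0% = DMSO plus EC80 beta-PEA response and 100% = DMSO alone without agonist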
Conditions: CHO RD-HGA16 TAAR1, Fluo-8 calcium fluorescence, antagonist; at 3 µM; active compounds read high
Method in brief: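 Test system – hTAAR1-expressing CHO RD-HGA16 cells, Gα16-coupled · Also added – β-PEA at EC80 concentration, post-compound challenge · Compound – 3 µM, single point · Incubation – dye loading 75 min at 37 °C, then 30 min room temperature · Measured by – Fluo-8 intracellular calcium dye fluorescence, real-time kinetic reads · Benchmarks – vehicle and agonist controls · Replicates – singlicate, one well per test compound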

| SMILES | inhibition |
| --- | --- |
| CS(=O)(=O)N1CCc2cc(C(=O)Nc3ccccc3Br)ccc21 | 23.9% |
| COc1cccc(NC(=O)COC(=O)/C=C/c2ccco2)c1 | -14.3% |
| Cn1nccc1C(=O)NC1CCCc2c1cnn2-c1ccc(F)cc1F (centres undefined) | 4.98% |
| COc1ccc(CN(C)C(=O)Cc2ccsc2)c(OC)c1OC | -26.8% |
| Cc1cccc(N2CCN(Cc3nc(C4CC4)no3)CC2)n1 | -31.7% |
| Nc1ncnc2c1ncn2[C@@H]1O[C@H](C(=O)N[C@@H](CCc2ccccc2)C(=O)N2CCCN(Cc3cccs3)CC2)[C@@H](O)[C@H]1O | 3.27% |
| COc1ccc(C(C(=O)Nc2c(C)cccc2C)N2CCN(c3ccc(C)cc3)CC2)cc1 (centres undefined) | -16.4% |
| O=C(Nc1ccon1)c1nc[nH]c1C(=O)NCc1ccccc1 | -5.83% |
| O=C(c1cc(-c2ccc(Cl)s2)nc2ccccc12)N1CCOCC1 | 23.2% |
| O=S1(=O)c2c(cccc2N2CCCC2)O[C@H](COCc2ccccc2)CN1C1CC1 | 23.8% |
| COc1ccc(CCNC(=O)c2ccccc2-c2ccccc2C(=O)O)cc1OC | -6.06% |
| COc1ccccc1CNC(=O)c1ccc(CS(=O)(=O)c2ccccc2)o1 | 26.5% |
| COc1ccc(C(=O)OC(C)C(=O)NC2CCCC2)cc1S(=O)(=O)N1CCOCC1 (centres undefined) | -9.55% |
| NNC(=O)CNC(c1ccccc1)c1cc(Cl)ccc1NC(=O)c1ccccc1 (centres undefined) | 80% (active) |
| CC(C)(C)c1ccc(CN2C(=O)c3ccccc3S2(=O)=O)cc1 | 8.91% |
| c1ccc2c(c1)OCC(CNc1ncnc3nc[nH]c13)O2 (centres undefined) | 105% (active) |
| Cn1nccc1/C=N\NC(=O)c1ccc(Cl)cc1 | -23% |
| O=C(N/N=C/c1ccc(OCC2COCCO2)cc1)c1ccc(Br)cc1 (centres undefined) | 18.2% |
| O=C(COC(=O)c1ncc(Cl)c(Cl)c1Cl)NC1CCS(=O)(=O)C1 (centres undefined) | -31.4% |
| Cc1onc(-c2ccccc2Cl)c1C(=O)OCc1nnc(-c2ccccc2)o1 | 14.8% |
| COc1ccccc1N1CCN(C(=O)c2cn(-c3ccccc3)nc2-c2cccnc2)CC1 | 22.2% |
| COc1ccc(C2=CN(Cc3ccccc3)C(c3ccc(OC)cc3)CC2=O)cc1 (centres undefined) | -4.92% |
| NS(=O)(=O)c1ccc(CNC(=S)NC(=O)c2ccco2)cc1 | 6.18% |

| SMILES | inhibition |
| --- | --- |
| CCc1ccc(NC(=O)Nc2ccncc2)cc1 | 6.77% |
| COc1ccc(C(=O)NC(C)CCc2ccccc2)c(OC)c1 (centres undefined) | -22.5% |
| CCCc1ccc(OCC(=O)NNC(=S)NC(=O)c2ccco2)cc1 | 74.2% (active) |
| COc1ccc(Br)cc1S(=O)(=O)N1CCN=C1C | -4.85% |
| Cc1cccc(NC(=O)c2ccc(COc3ccccc3[N+](=O)[O-])o2)n1 | 51.5% (active) |
| COc1ccc(C(=O)Nc2ccc(C(=O)NCC3CCCO3)cc2)c(OC)c1OC (centres undefined) | -23% |
| O=C(OCC(=O)N(CCc1ccccc1)Cc1ccccc1)c1ccccc1[N+](=O)[O-] | 71.1% (active) |
| COc1ccc(CCNc2ncnc3nc[nH]c23)cc1OC | 42.1% |
| O=CN1CCN(C(=O)c2ccc(Br)o2)CC1 | -11.1% |
| CCCCCCCCN1C(=O)[C@H](CC(=O)NCc2cccc3ccccc23)C[C@@]2(C(=O)OC)CCCCC=C12 | 2.1% |
| Cc1ccn2c(=O)c(C(=O)NCCC3=CCCCC3)c(O)nc2c1 | 64.5% (active) |
| CCN(CC(=O)NC1CCS(=O)(=O)C1)S(=O)(=O)c1ccccc1 (centres undefined) | -18% |
| Cc1ccccc1NC(=O)Cc1nc(COC(=O)C(C)(C)Oc2ccc(Cl)cc2)cs1 | 64.8% (active) |
| CSc1ccc(C#N)cc1NC(=O)c1cccc(Cl)c1 | -1.36% |
| O=C(Nc1ccccc1-c1nnn(CC(=O)N2CCN(c3ccccc3)CC2)n1)c1cccs1 | 62% (active) |
| CC(=O)c1ccc(NC(=O)c2cc(-c3cccs3)on2)cc1 | 5.25% |
| C=CCC[C@@H](Cc1ccc(F)cc1)C(=O)OC[C@H](Cc1c[nH]c2ccccc12)NC(=O)[C@@H](CC=C)CC(=O)N(CCO)Cc1ccccc1 | 38.4% |
| COc1cccc(-c2nnc(N(C)C(=O)c3ccno3)s2)c1 | 8.59% |
| CC(c1ccccc1)n1c(NCCCn2ccnc2)nc2c1c(=O)[nH]c(=O)n2C (centres undefined) | 10.8% |
| CC1(C(=O)NCc2ccccc2)CN(S(C)(=O)=O)CC(=O)N1CC(F)(F)F (centres undefined) | -8.96% |
| O=C(NC1CCCC1)C1c2ccccc2OCC(=O)N1CC(F)(F)F (centres undefined) | 4.73% |
| Fc1ccccc1C(c1nnnn1Cc1ccc2c(c1)OCO2)N1CCN(Cc2ccccc2)CC1 (centres undefined) | 8.62% |
| COc1cccc(NC(=O)[C@H](Cc2c[nH]c3ccccc23)NC(=O)[C@@H]2Cc3ccccc3CN2)c1 | 49.5% (active) |

| SMILES | inhibition |
| --- | --- |
| O=C(C(=O)N1CCN(c2ccccc2)CC1)c1ccc2c(c1)OCO2 | -15% |
| COC(=O)C1=C(C)N(Cc2cccc(C(F)(F)F)c2)C(=NCc2ccccc2)NC1c1ccccc1C(F)(F)F (centres undefined) | -4.18% |
| COc1cc(NS(=O)(=O)c2ccc(N/C=C(\C=O)c3nc4cc(Cl)ccc4o3)cc2)nc(OC)n1 | 16.2% |
| COc1ccc(-c2nc3ccccc3n2CCC(C)C)cc1OC | 19.6% |
| O=C(Nc1ccccc1)C1CC(=O)n2c(nc3ccccc32)N1 (centres undefined) | -8.36% |
| S=C(NCc1ccco1)Nc1ccc2c(c1)OCCO2 | -13.5% |
| COc1ccc(-n2nc(C(=O)NCC(=O)N3CCC(C(N)=O)CC3)c3ccccc3c2=O)cc1OC | 1.2% |
| C=CCC[C@@H](Cc1ccc(F)cc1)C(=O)O[C@H](CNC(=O)[C@H](CC=C)CC(=O)N(CCO)Cc1ccccc1)c1ccccc1 | 75.5% (active) |
| COc1ccc(C(=O)N(C)Cc2ccc(OC)c(OC)c2OC)cc1S(=O)(=O)N1CCOCC1 | -9.36% |
| C[n+]1ccc(/C=C/c2c[nH]c3ccccc23)cc1 | -4.64% |
| Nc1ncnc2c1ncn2[C@@H]1O[C@H](C(=O)N[C@@H](CCc2ccccc2)C(=O)NCC(=O)N2CCOCC2)[C@@H](O)[C@H]1O | 8.4% |
| C[N+](C)(C)CCNC(=O)c1cc[n+](Cc2ccccc2)c(/C=N/O)c1 | 5.47% |
| Cc1cccc(-c2nc3ccc(C(=O)NCCN4CCN(C)CC4)cc3nc2-c2cccc(C)c2)c1 | -13.7% |
| COC(=O)C1=C(C)N(Cc2ccc(F)cc2)C(=S)NC1c1cccc(Cl)c1 (centres undefined) | 64.3% (active) |
| COc1ccc(OCC(O)CNC(=O)Nc2ccc(Cl)cc2)cc1 (centres undefined) | 12.9% |
| O=C(CN1CCCSc2ccccc21)N1CCN(S(=O)(=O)c2cccc(F)c2)CC1 | 49.7% (active) |
| C#CCOc1ccc(/C=C2/C(=O)ON=C2C)cc1OCC | 12.6% |
| COc1ccc(N2CCN(C(=O)COC(=O)c3cccc(S(=O)(=O)Nc4ccccc4OC)c3)CC2)cc1 | 21.7% |
| CN(C)S(=O)(=O)N1CCC(Oc2cccc(C(=O)NCCCC3CCCC3)c2)CC1 | 61.1% (active) |
| Cc1cccc(C(=O)Nc2ccc3c(c2)C(=O)N(CC(C)C)C3=O)c1 | 16.9% |
| Cc1ccc(NC(=O)N2c3ccccc3SC2c2ccco2)c(C)c1 (centres undefined) | -10.8% |
| CC(=O)C1=C(C)N(Cc2ccccc2)C(=S)NC1c1cccc(Br)c1 (centres undefined) | 25.4% |
| O=C(N/N=C/c1ccccc1O)/C(=C/c1ccccc1)CCO | 12.2% |

| SMILES | inhibition |
| --- | --- |
| COc1ccc(Cl)cc1NC(=O)CCS(=O)(=O)c1cc2c(cc1C)NC(=O)CO2 | 63.3% (active) |
| O=C(c1ccc(Cl)c(S(=O)(=O)N2CCCCC2)c1)N1CCCCCC1 | -4.7% |
| O=C1[C@@H](c2ccccc2)[C@@H](c2ccccc2)N1c1ccccc1 | -22.7% |
| C[C@@H](CN1C2=NC[C@@H](Cc3ccccc3)N2C[C@H]1Cc1ccc(O)cc1)NC(=O)CCC1CCCCC1 | -6.17% |
| O=C1/C(=C/c2cccs2)SC(=S)N1C1CCS(=O)(=O)C1 (centres undefined) | -5.52% |
| COC(=O)[C@@]1(Sc2ccc(C)cc2)CC(=O)N(c2cccc(SC)c2)[C@@H]1c1ccccc1 | 67.8% (active) |
| CCOC(=O)c1c(N)c(C#N)nn1-c1ccccc1C(=O)OC | 5.89% |
| CCS(=O)(=O)c1ccc(-c2cccc(NC(=O)c3ccc(Br)o3)c2)nn1 | 13.4% |
| COC(=O)c1ccc(C23CC4(C2)[C@H](CN(Cc2cccnc2)[C@@H]4c2ccccc2)C3c2ccc(Cl)nc2)cc1 (some centres undefined) | 34.6% |
| N#Cc1ccc(OCCCN2CCC(C(O)(c3ccccc3)c3ccccc3)CC2)c(F)c1 | 18.2% |
| CC(C)CC1C(=O)N(Cc2cn(CC3CCCCC3)nn2)CCS(=O)(=O)N1Cc1ccc(-c2ccc(Cl)cc2)cc1 (centres undefined) | -15.1% |
| C[C@H](NC(=O)c1ccccc1)C(=O)OCC(=O)c1c[nH]c2ccccc12 | 52.1% (active) |
| O=C(Nc1cccc(NC(=O)c2ccc(Br)cc2)c1)c1ccccc1 | 66% (active) |
| Cc1c(CNCCc2ccccc2)c(C(=O)O)c(C)n1-c1ccccc1 | 65.9% (active) |
| COc1ccc(NS(=O)(=O)c2ccc(N3CCOCC3)c(NC(=O)/C=C/C(=O)O)c2)cc1 | -2.93% |
| COc1ccc(-c2[nH]ncc2CN(C)Cc2cccnc2)c(F)c1 | -6.76% |
| CC(C)[C@H]1COCCS(=O)(=O)N1Cc1ccccc1-c1cccc2c1sc1ccccc12 | -54.8% |
| CCOC(=O)C1=C(C(=O)OCC)C2N(Cc3ccc(C#N)cc3)c3ccccc3[C@@]23C[C@@H](C(=O)OC)N(S(=O)(=O)c2ccc(F)cc2)C3=N1 (some centres undefined) | -16.3% |
| NC(=O)c1oc2ccccc2c1NC(=O)CS(=O)(=O)c1ccccc1 | -13.1% |
| Cc1ccc(C)c(S(=O)(=O)N2CCN(CC(=O)Nc3ccc([N+](=O)[O-])cc3)CC2)c1 | 28.5% |
